Results taken from ChEMBL document CHEMBL3286389, “Targeting class A and C serine β-lactamases with a broad-spectrum boronic acid derivative” (J Med Chem, 2014).

Assays:
[1] = Competitive inhibition of Escherichia coli beta-lactamase AmpC using nitrocefin as substrate by UV-Vis spectrophotometry
How it was run: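 Pinacol esters were tested uncleaved and hydrolysed to free acid in 50 mM phosphate pH 7.4. Ki derived from IC50 plots assuming competitive inhibition.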

[2] = Competitive inhibition of wild type beta-lactamase TEM-1 (unknown origin) expressed in Escherichia coli using 6-beta-furylacryloylamido-penicillanic acid as substrate by spectrophotometry
How it was run: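 TEM-1, purified. Reactions started by 0.3 nM enzyme in the AmpC assay buffer (50 mM Tris pH 7.0). FAP substrate, absorbance change at 340 nm. Inhibitor stocks were 50 mM in DMSO, diluted in phosphate pH 7. Ki from comparison of progress curves with and without inhibitor.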

[3] = Competitive inhibition of Escherichia coli beta-lactamase AmpC N289A mutant using nitrocefin as substrate by UV-Vis spectrophotometry

Compound	Ki [1] [nM]	Ki [2] [nM]	Ki [3] [nM]
O=C(Cc1cccs1)N[C@H](B(O)O)c1cccc(C(=O)O)c1	1	64	–
CC(=O)/C=C/c1c(B(O)O)sc2ccccc12	240	–	–
O=C(O)/C=C/c1c(B(O)O)sc2ccccc12	90	–	50
OB(O)c1cc2ccccc2s1	–	50000	–
